The full list was thinned out, with hits kept by preference.
Lmaj promast = Leishmania major promastigote growth inhibition, primary screen; Leishmania major promastigotes, resazurin fluorescence viability; inhibition, % at 10 µM; 200,000 compounds, 9% hits; AID 1063, 2008; in the data active = inhibition above about 50%;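 also: promastigotes grown with compound for 44 hours at 28 °C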
HSF1 inhib = HSF1 inhibitors in luciferase reporter cells, primary screen, cell-based, NIH3T3, luminescence | NIH3T3-HGL HSE-luciferase, MG132-induced, luminescence 8 h; stronger effect = lower value | activity change, negative = inhibition, % at 7.5 µM (by protocol) | 300,000 compounds, 0.77% hits | AID 2098, 2009;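 active = more than half of replicate wells show activity change below -50%, luminescence cut by over half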;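 also: luciferase reports HSF-1 transcriptional activity via heat shock element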
Hsp70 activator = Hsp70 transcriptional activators, primary screen, cell-based, HeLa, Hsp70 promoter luciferase, luminescence, 10 µM | 200,000 compounds, 0.04% hits | activation, % at 10 µM | HeLa Hsp70 promoter luciferase reporter; scaled: vehicle 0, proteasome-inhibitor control 100%;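 active = activation above the mean across all tested compounds plus 3 SD, cutoff set per campaign, cut at about 5.5% in these data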
T cruzi repl = inhibitors of intracellular T. cruzi growth, primary screen, luminescence, NIH3T3 host cells. T. cruzi beta-gal in NIH3T3, 90 h. inhibition, % (no concentration beside the values). 300,000 compounds, 1.4% hits. AID 1885, 2009;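 active = mean inhibition across valid replicates above about 55%, limit read from the data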;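 also: signal also drops with host cell toxicity which is not excluded here; higher percent means less beta-gal luminescence so fewer parasites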
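Material: NIH/3T3 host cells with β-galactosidase reporter T. cruzi; Input: 5,000 host fibroblasts per well; Medium: DMEM, 2% fetal bovine serum; Compound: 50 nL DMSO compound solution per well; Schedule: 3 h host attachment, then at least 90 h co-culture; Detection: luminescent β-galactosidase signal after 60 min lysis.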
HSF1 activator = HSF-1 activators, primary screen, NIH3T3-HGL cells, MG132 stress, luminescence, single point; NIH3T3-HGL HSF-1 luciferase reporter, 8 h; 100% = twice DMSO control signal; activation, % at 9 µM; 300,000 compounds, 1.7% hits;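 active = mean replicate activation of at least 50% with a set share of replicates each reaching 50%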
A number is an active result; 0 = inactive; - = no result shown.

SMILES | Lmaj promast | HSF1 inhib | Hsp70 activator | T cruzi repl | HSF1 activator
Cc1ccc(NC(=O)c2cc(-c3ccc(C)o3)nc3ccccc23)cc1 | 0 | 0 | 0 | 0 | 0
O=C(/C=C/c1ccc(O)c(O)c1)c1ccccc1O | - | 0 | - | 0 | 92
Cc1nnsc1C(=O)N1CCCC(N2CCN(c3ccc(F)cc3)CC2)C1 (configuration not stated) | - | 0 | - | 0 | 0
Cc1ccc2nc(NCc3ccccc3)[nH]c2c1 | 64.8 | 0 | 0 | 0 | 233.3
O=C(Cc1ccc(Br)cc1)N1CCOCC1 | - | 0 | - | 0 | 0
C/C(=N\OCC(=O)Nn1c(=O)[nH]c2ccccc2c1=O)c1ccccc1 | 0 | 0 | 0 | 0 | 0
C[n+]1c(-c2ccccc2)sc([S-])c1-c1ccccc1 | - | 0 | - | 0 | 0
Cn1nc(C(=O)N2CCCCC2)c2c1-c1ccccc1S(=O)(=O)C2 | - | 0 | - | 0 | 0
CC(C)c1ccc(OCc2cccc(C(=O)N/N=C/c3cccnc3)c2)cc1 | 0 | 0 | 0 | 0 | 0
Cc1c(C)c2ccc(OCC(=O)N(C)C)c(C)c2oc1=O | 0 | 0 | 0 | 0 | 0
O=C(Nc1ccncc1)C1c2ccccc2Oc2ccccc21 | 0 | 0 | 0 | 0 | 0
Cc1ccnc(NC(=O)c2ccc([N+](=O)[O-])s2)c1 | - | 0 | - | 55 | 70
COc1cc(/C=C/C(=O)c2ccc(C)cc2)ccc1OCC#N | 97.8 | 0 | 0 | 0 | 0
O=c1cc(Cl)[nH]c(=O)n1Cc1ccccc1 | - | 0 | - | 0 | 0
O=C(NCC(c1ccc(F)cc1)N1CCOCC1)c1cccc(Br)c1 (configuration not stated) | 0 | 0 | 0 | 0 | 0
CCN(c1cccc(C)c1)S(=O)(=O)c1ccc(OC)c([N+](=O)[O-])c1 | 0 | 0 | 0 | 0 | 0
CC1CCN(Cc2ccc(-c3nnn(CC(=O)Nc4ccccc4Cl)n3)cc2)CC1 | 64.3 | 0 | 0 | 0 | 0
COc1ccc(OC)c(C(=O)c2ccc(C(=O)Nc3cccc4ccccc34)cc2)c1 | 55.2 | 0 | 0 | 0 | 0
CCc1nnc2n1N=C(c1ccc(Cl)cc1)CS2 | - | 0 | - | 0 | 0
C=CCn1c(SC)nc2sc3c(c2c1=O)CCc1ccccc1-3 | 54.4 | 0 | 0 | 0 | 0
NC(=O)c1sc2nc3c(c(-c4cccs4)c2c1N)CCCC3 | 0 | 0 | 0 | 0 | 0
CCOC(=O)Cc1csc(SCC(=O)Nc2cc(Cl)ccc2Oc2ccccc2)n1 | 0 | 0 | 0 | 0 | 0
Cc1nc(NC(=O)c2ccccc2)sc1-c1csc(NCc2ccccc2)n1 | 86 | 0 | 0 | 0 | 0
O=C(O)Cc1cn(Cc2cccc(Cl)c2)c2ccccc12 | 0 | 0 | 0 | 0 | 0
COc1ccc(S(=O)(=O)N2CCCCCC2)cc1N(C)S(=O)(=O)c1ccc(Cl)cc1 | 0 | 0 | 0 | 64.3 | 0
SMILES | Lmaj promast | HSF1 inhib | Hsp70 activator | T cruzi repl | HSF1 activator
COc1cc(C(=O)N=c2sccn2C)c([N+](=O)[O-])cc1OC | - | 0 | - | 0 | 0
CCOC(=O)C1(Cc2ccc(Cl)cc2)CCN(C(=O)c2ccoc2)CC1 | 53.1 | 0 | 0 | 0 | 0
O=C(O)CS(=O)CC(=O)Nc1cccc(C(F)(F)F)c1 (configuration not stated) | 0 | 0 | 0 | 0 | 0
N#Cc1ccccc1NC(=O)c1ccc2c(Cl)c3c(nc2c1)CCCC3 | 0 | 0 | 0 | 0 | 113.0
CCOC(=O)N1CCC(N2CCN(S(=O)(=O)c3ccc(OC)cc3)CC2)CC1 | 0 | 0 | 0 | 0 | 0
CCOc1cc(S(=O)(=O)N(CC)CC)ccc1F | 0 | 0 | 0 | 0 | 0
C/C(=N\N=C(/C)c1cccc(N)c1)c1cccc(N)c1 | - | 0 | - | 0 | 64.3
Cc1cc(C)n2nc(CC#N)c(C#N)c2n1 | 0 | 0 | 0 | 0 | 0
O=C(O)CC1S/C(=N\N=C2\C(=O)Nc3ccccc32)N(c2ccc(O)cc2)C1=O (configuration not stated) | - | 0 | - | 0 | 0
COc1ccc(C(CNc2ccc(S(=O)(=O)N3CCCC3)cc2[N+](=O)[O-])N2CCCC2)cc1 (configuration not stated) | 0 | 0 | 0 | 59 | 0
Cc1nn(Cc2cccc(C(=O)Nc3ccn(Cc4c(F)c(F)cc(F)c4F)n3)c2)c(C)c1[N+](=O)[O-] | 0 | 0 | 0 | 68.0 | 0
Cc1cc(NC(=O)CSc2nc3cc(C)c(C)cc3cc2C)no1 | - | 0 | - | 0 | 0
C=CCc1cc(Cl)ccc1OCCNCCN1CCOCC1 | 95 | 0 | 0 | 73 | 0
CCOC(=O)c1c(NC(=O)CSc2nnc3ccccn23)sc2c1CCC2 | 0 | 0 | 0 | 0 | 0
O=S(=O)(NC(=S)c1ccccc1)c1ccccc1 | - | 0 | - | 0 | 0
COc1ccc(Nc2nc(NCc3ccco3)nc(N/N=C/c3ccc(O)cc3)n2)cc1 | 0 | 0 | 0 | 0 | 0
COc1cc(N(C(=O)Cc2cccs2)C(C(=O)NC2CCCCC2)c2ccc(C)cc2)ccc1-n1cnnn1 (configuration not stated) | 63 | 0 | 0 | 0 | 0
NS(=O)(=O)c1ccc(N/N=C/c2ccc3c(c2)OCO3)c([N+](=O)[O-])c1 | 0 | 0 | 0 | 0 | 0
Cc1ccc(C)c2[nH]c(=O)c(CN(Cc3ccco3)C(=S)NCC3CCCO3)cc12 (configuration not stated) | 59 | 0 | 0 | 0 | 77
CCOc1cc(CNc2ccc(Br)cc2)cc(Br)c1OCC(=O)NC(C)(C)C | 0 | 0 | 0 | 66 | 0
COC(=O)c1cn[nH]c1NC(=S)Nc1ccc(Cl)c(Cl)c1 | 0 | -60 | 0 | 0 | 0
CN1C(=O)C(c2ccccc2[N+](=O)[O-])C(=O)c2ccccc21 (configuration not stated) | - | 0 | - | 0 | 0
COc1ccc(C)cc1NS(=O)(=O)c1ccc(NC(=O)CN(c2cc([N+](=O)[O-])ccc2C)S(C)(=O)=O)cc1 | 0 | 0 | 0 | 0 | 0
Cc1ccc2c(C)c(C(=O)N(C)Cc3nccn3C)oc2c1C | - | 0 | - | 0 | 0
Brc1cc2c(cc1/C=N/Nc1nc(N3CCCCC3)nc(N3CCCCC3)n1)OCO2 | 67 | - | 0 | - | -
SMILES | Lmaj promast | HSF1 inhib | Hsp70 activator | T cruzi repl | HSF1 activator
COc1ccc(N2C(=O)CC(N3CCC(c4nc5ccccc5[nH]4)CC3)C2=O)cc1 (configuration not stated) | 0 | 0 | 0 | 0 | 0
Cc1ccc2nc(-c3ccc(NS(=O)(=O)c4ccc(F)cc4)cc3)sc2c1 | 64.7 | 0 | 0 | 0 | 0
CC1(C)CC(=O)C2=C(C1)NC(Nc1nc3ccccc3o1)=NC2c1ccccn1 (configuration not stated) | 0 | 0 | 0 | 0 | 0
C[N+]1=C(/C=C/Nc2ccccc2Cl)C(C)(C)c2ccccc21 | 98 | 0 | 0 | 0 | 0
O=C(CCN1C(=O)c2cccc3cccc(c23)C1=O)N1CCOCC1 | 0 | 0 | 0 | 0 | 0
O=C(CCl)Nc1ccc(Oc2cnc3ccccc3n2)cc1 | 66.1 | 0 | 0 | 0 | 0
O=C(Cc1ccccc1)N1CCN(c2ccccc2F)CC1 | - | 0 | - | 0 | 0
O=C(CCNc1ccccc1)c1cccc([N+](=O)[O-])c1 | 95.7 | 0 | 0 | 0 | 0
CC(OC(=O)Cc1n[nH]c(=O)c2ccccc12)C(=O)Nc1ccc(F)cc1Cl (configuration not stated) | - | 0 | - | 0 | 0
Cc1cc(C(=O)N/N=C/c2cc(Br)ccc2OC(=O)c2ccc(Br)cc2)n[nH]1 | 98 | 0 | 0 | 0 | 0

From PubChem
